# Laboratory results published in ChEMBL document CHEMBL3865789, “Synthesis and biological evaluation of isomeric methoxy substitutions on anti-cancer indolyl-pyridinyl-propenones: Effects on potency and mode of activity” (2016).
# Active and inactive are the calls of the source. The calls are words filed in the database; no cut-off is given here.
# What was measured:
# [1] = Growth inhibition of human U251 cells at 10 uM after 48 hrs by sulforhodamine B colorimetric assay relative to control; type: functional; conditions: U-251, 48 h, read-out: GI
# Summary of the method: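 U251 glioblastoma cells kept in DMEM with 10% FBS at 37°C, 5% CO2. Compounds in DMSO; vehicle-only controls. SRB colorimetric read-out at a 48 h end-point. GI50 relative to untreated control calculated by the NCI-60 protocol; top concentration tested 10 μM. Mean ± S.D. of three separate SRB assays.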
# [2] = Growth inhibition of human U251 cells after 48 hrs by sulforhodamine B colorimetric assay; type: functional; conditions: U-251, 48 h
# Summary of the method: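 U251 glioblastoma cells kept in DMEM with 10% FBS at 37°C, 5% CO2. Compounds in DMSO; vehicle-only controls. SRB colorimetric read-out at a 48 h end-point. Mean ± S.D. of three separate SRB assays.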
# [3] = test system: U-251; test: Induction of methuosis in human U251 cells assessed as vacuolization at 2.5 uM after 48 hrs by phase contrast microscopic analysis; type: functional, cell-based
# [4] = test system: U-251; test: Induction of methuosis in human U251 cells assessed as rounding of cell body at 2.5 uM after 24 hrs by phase contrast microscopic analysis; type: functional, cell-based
# [5] = test system: U-251; test: Induction of methuosis in human U251 cells assessed as rounding of cell body at 2.5 uM after 48 hrs by phase contrast microscopic analysis; type: functional, cell-based
# [6] = test system: U-251; test: Induction of microtubule disruption in human U251 cells up to 2.5 uM by DAPI staining based immunofluorescence microscopy; type: cell-based
# Summary of the method: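 U251 cells seeded on glass coverslips, 350,000 per 60 mm dish. One day later, fresh medium with compound at the stated concentrations was added for 24 h. Cells were fixed and stained with monoclonal anti-α-tubulin, then Alexa Fluor 568 goat anti-mouse IgG. Nuclei counterstained with DAPI.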
# [7] = test system: U-251; test: Mitotic arrest in human U251 cells assessed as accumulation at G2/M phase at >=500 nM after 24 hrs by propidium iodide staining based flow cytometric analysis; type: functional, cell-based
# Summary of the method: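 U251 cells seeded at 3.5 × 10^5 per 60 mm dish and treated the next day for 24 h. Attached and detached cells were harvested by trypsin and fixed in ice-cold 70% ethanol. They were then suspended in PBS with 6.25 mM MgSO4 and 1 mM CaCl2, RNase A-treated at 37 °C for 15 min and stained with propidium iodide. DNA content was read by flow cytometry.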
# [8] = test system: U-251; test: Induction of methuosis in human U251 cells assessed as cell detachment from dish at 2.5 uM after 24 hrs by phase contrast microscopic analysis; type: functional, cell-based
# [9] = test system: U-251; test: Induction of methuosis in human U251 cells assessed as formation of membrane blebs on cell surface at 2.5 uM after 48 hrs by phase contrast microscopic analysis; type: functional, cell-based
SMILES,inhibition of growth at 10 µM [1] [%],GI50 [2] [µM],other results
COc1ccc2c(/C=C/C(=O)c3ccncc3)c(C(F)(F)F)[nH]c2c1,< 50,> 10,–
COc1ccc2c(c1)c(/C=C/C(=O)c1ccncc1)c(C)n2C,< 50,> 10,–
COc1cccc2[nH]c(C)c(/C=C/C(=O)c3ccncc3)c12,–,8.67,Activity [3]: Active
COc1cccc2c(/C=C/C(=O)c3ccncc3)c(C)[nH]c12,–,4.42,–
COc1ccc2c(/C=C/C(=O)c3ccncc3)c(C)[nH]c2c1,–,0.09,Activity [4]: Active; Activity [5]: Active; Activity [3]: Active; Activity [6]: Active; Activity [7]: Active; Activity [8]: Active; Activity [9]: Active
COc1cc(OC)c(C(=O)/C=C/c2c(C)[nH]c3ccc(OC)cc23)c(OC)c1,–,3.74,–
COc1ccc2[nH]c(C)c(/C=C/C(=O)c3cc(OC)c(OC)c(OC)c3)c2c1,< 50,> 10,–
COc1cc2[nH]c(C)c(/C=C/C(=O)c3ccncc3)c2cc1OC,< 50,> 10,–
